Data: ChEMBL document CHEMBL5108039, “Piperazine tethered bergenin heterocyclic hybrids: design, synthesis, anticancer activity, and molecular docking studies” (RSC Med Chem, 2022)
pIC50: −log10 of the molar value.

Legend:
[1] = tested on: MCF7; test: Cytotoxicity against human MCF7 cells assessed as cell growth inhibition; format: functional, cell-based
In short: (§1)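 Compounds were dissolved in sterile DMSO as 10 mg ml−1 stocks and tested for in vitro growth inhibition of human cancer cell lines. Doxorubicin was the standard drug and DMSO (0.01%) the vehicle control. IC50 values are reported as means.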

[2] = tested on: SCC-9; test: Cytotoxicity against human SCC-9 cells assessed as cell growth inhibition; format: functional, cell-based; in short: as §1
[3] = tested on: A549; test: Cytotoxicity against human A549 cells assessed as cell growth inhibition; format: functional, cell-based
In short: (§2)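 Compounds were dissolved in sterile DMSO as 10 mg ml−1 stocks and tested in vitro for cytotoxicity in a cell-line panel, with DMSO (0.01%) as vehicle control and doxorubicin as standard. Mean IC50 values were reported, and the normal lung epithelial cells were tested up to 100 μM.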

[4] = tested on: CAL-27; test: Cytotoxicity against human CAL-27 cells assessed as cell growth inhibition; format: functional, cell-based; in short: as §1
[5] = tested on: HCT-15; test: Cytotoxicity against human HCT-15 cells assessed as cell growth inhibition; format: functional, cell-based; in short: as §1
[6] = Cytotoxicity against human BEAS-2B cells assessed as cell growth inhibition; format: toxicity, cell-based; in short: as §2

| SMILES | pIC50 [1] | pIC50 [2] | pIC50 [3] | pIC50 [4] | pIC50 [5] | pIC50 [6] |
| --- | --- | --- | --- | --- | --- | --- |
| COc1c(O)c(CN2CCN(S(=O)(=O)c3ccc(F)c(F)c3)CC2)c2c(c1O)C1O[C@H](CO)[C@@H](O)[C@H](O)C1OC2=O (stereo partly specified) | < 4.00 | < 4.00 | < 4.00 | < 4.00 | < 4.00 | < 4.00 |
| COc1c(O)c(CN2CCN(CC(=O)Nc3nc4c(C)cccc4s3)CC2)c2c(c1O)C1O[C@H](CO)[C@@H](O)[C@H](O)C1OC2=O (stereo partly specified) | < 4.00 | < 4.00 | < 4.00 | 4.09 | < 4.00 | < 4.00 |
| COc1c(O)c(CN2CCN(CC(=O)Nc3nc(-c4ccc(Cl)cc4)cs3)CC2)c2c(c1O)C1O[C@H](CO)[C@@H](O)[C@H](O)C1OC2=O (stereo partly specified) | 4.43 | < 4.00 | 4.30 | 4.33 | < 4.00 | < 4.00 |
| COc1c(O)c(CN2CCN(S(=O)(=O)c3cccs3)CC2)c2c(c1O)C1O[C@H](CO)[C@@H](O)[C@H](O)C1OC2=O (stereo partly specified) | < 4.00 | < 4.00 | < 4.00 | < 4.00 | < 4.00 | < 4.00 |
| COc1c(O)c(CN2CCN(CC(=O)Nc3nc(-c4ccc5ccccc5c4)cs3)CC2)c2c(c1O)C1O[C@H](CO)[C@@H](O)[C@H](O)C1OC2=O (stereo partly specified) | 4.60 | < 4.00 | 4.39 | 4.37 | < 4.00 | < 4.00 |
| COc1c(O)c(CN2CCN(CC(=O)Nc3nc4ccc(Cl)cc4s3)CC2)c2c(c1O)C1O[C@H](CO)[C@@H](O)[C@H](O)C1OC2=O (stereo partly specified) | 4.19 | 4.49 | 4.18 | < 4.00 | 4.01 | 4.35 |
| COc1c(O)c(CN2CCN(S(=O)(=O)c3ccc(C(F)(F)F)cc3)CC2)c2c(c1O)C1O[C@H](CO)[C@@H](O)[C@H](O)C1OC2=O (stereo partly specified) | < 4.00 | < 4.00 | < 4.00 | 4.16 | < 4.00 | < 4.00 |
| COc1ccc(S(=O)(=O)N2CCN(Cc3c(O)c(OC)c(O)c4c3C(=O)OC3C4O[C@H](CO)[C@@H](O)[C@@H]3O)CC2)cc1 (stereo partly specified) | < 4.00 | < 4.00 | < 4.00 | < 4.00 | < 4.00 | < 4.00 |
| COc1c(O)c(CN2CCN(S(=O)(=O)c3cccc4ccccc34)CC2)c2c(c1O)C1O[C@H](CO)[C@@H](O)[C@H](O)C1OC2=O (stereo partly specified) | < 4.00 | < 4.00 | < 4.00 | 4.13 | < 4.00 | < 4.00 |
| COc1c(O)c(CN2CCN(S(=O)(=O)c3ccc(F)c(Cl)c3)CC2)c2c(c1O)C1O[C@H](CO)[C@@H](O)[C@H](O)C1OC2=O (stereo partly specified) | < 4.00 | < 4.00 | < 4.00 | 4.03 | < 4.00 | < 4.00 |
| COc1c(O)c(CN2CCN(S(=O)(=O)c3ccc(F)cc3Cl)CC2)c2c(c1O)C1O[C@H](CO)[C@@H](O)[C@H](O)C1OC2=O (stereo partly specified) | < 4.00 | < 4.00 | < 4.00 | < 4.00 | < 4.00 | < 4.00 |
| COc1c(O)c(CN2CCN(CC(=O)Nc3nc4ccc(F)cc4s3)CC2)c2c(c1O)C1O[C@H](CO)[C@@H](O)[C@H](O)C1OC2=O (stereo partly specified) | < 4.00 | < 4.00 | < 4.00 | 4.28 | < 4.00 | < 4.00 |
| COc1c(O)c(CN2CCN(CC(=O)Nc3nc4c(Cl)cccc4s3)CC2)c2c(c1O)C1O[C@H](CO)[C@@H](O)[C@H](O)C1OC2=O (stereo partly specified) | 4.71 | 4.76 | 4.65 | 4.81 | 4.52 | 4.66 |
| COc1c(O)c(CN2CCN(S(=O)(=O)c3ccc(OC(F)(F)F)cc3)CC2)c2c(c1O)C1O[C@H](CO)[C@@H](O)[C@H](O)C1OC2=O (stereo partly specified) | < 4.00 | < 4.00 | < 4.00 | < 4.00 | < 4.00 | < 4.00 |
| CCOc1ccc2nc(NC(=O)CN3CCN(Cc4c(O)c(OC)c(O)c5c4C(=O)OC4C5O[C@H](CO)[C@@H](O)[C@@H]4O)CC3)sc2c1 (stereo partly specified) | < 4.00 | < 4.00 | < 4.00 | 4.08 | < 4.00 | < 4.00 |
| COc1c(O)c(CN2CCN(S(=O)(=O)c3ccc(F)c(F)c3F)CC2)c2c(c1O)C1O[C@H](CO)[C@@H](O)[C@H](O)C1OC2=O (stereo partly specified) | < 4.00 | < 4.00 | < 4.00 | < 4.00 | < 4.00 | < 4.00 |
| COc1ccc(S(=O)(=O)N2CCN(Cc3c(O)c(OC)c(O)c4c3C(=O)OC3C4O[C@H](CO)[C@@H](O)[C@@H]3O)CC2)cc1OC (stereo partly specified) | < 4.00 | < 4.00 | < 4.00 | < 4.00 | < 4.00 | < 4.00 |
| COc1c(O)c(CN2CCN(CC(=O)Nc3nc(-c4cccc5ccccc45)cs3)CC2)c2c(c1O)C1O[C@H](CO)[C@@H](O)[C@H](O)C1OC2=O (stereo partly specified) | < 4.00 | 4.18 | < 4.00 | 4.24 | 4.06 | 4.08 |
| COc1c(O)cc2c(c1O)C1O[C@H](CO)[C@@H](O)[C@H](O)C1OC2=O (stereo partly specified) | < 4.00 | < 4.00 | < 4.00 | < 4.00 | < 4.00 | < 4.00 |
| COc1ccc2nc(NC(=O)CN3CCN(Cc4c(O)c(OC)c(O)c5c4C(=O)OC4C5O[C@H](CO)[C@@H](O)[C@@H]4O)CC3)sc2c1 (stereo partly specified) | < 4.00 | < 4.00 | < 4.00 | < 4.00 | < 4.00 | < 4.00 |
| COc1c(O)c(CN2CCN(CC(=O)Nc3nc4ccc([N+](=O)[O-])cc4s3)CC2)c2c(c1O)C1O[C@H](CO)[C@@H](O)[C@H](O)C1OC2=O (stereo partly specified) | < 4.00 | 4.42 | < 4.00 | 4.52 | 4.07 | 4.23 |
| COc1c(O)c(CN2CCN(S(=O)(=O)c3ccccc3)CC2)c2c(c1O)C1O[C@H](CO)[C@@H](O)[C@H](O)C1OC2=O (stereo partly specified) | < 4.00 | < 4.00 | < 4.00 | 4.07 | < 4.00 | < 4.00 |
| COc1c(O)c(CN2CCN(S(=O)(=O)c3ccc(Br)cc3)CC2)c2c(c1O)C1O[C@H](CO)[C@@H](O)[C@H](O)C1OC2=O (stereo partly specified) | < 4.00 | < 4.00 | < 4.00 | < 4.00 | < 4.00 | 4.65 |
| COc1c(O)c(CN2CCN(S(=O)(=O)c3ccc([N+](=O)[O-])cc3)CC2)c2c(c1O)C1O[C@H](CO)[C@@H](O)[C@H](O)C1OC2=O (stereo partly specified) | < 4.00 | < 4.00 | < 4.00 | 4.04 | < 4.00 | < 4.00 |
| COc1c(O)c(CN2CCN(CC(=O)Nc3nc4ccccc4s3)CC2)c2c(c1O)C1O[C@H](CO)[C@@H](O)[C@H](O)C1OC2=O (stereo partly specified) | < 4.00 | 4.19 | < 4.00 | 4.04 | < 4.00 | 4.01 |
| COc1c(O)c(CN2CCN(S(=O)(=O)c3ccc(C)cc3)CC2)c2c(c1O)C1O[C@H](CO)[C@@H](O)[C@H](O)C1OC2=O (stereo partly specified) | < 4.00 | < 4.00 | < 4.00 | 4.25 | < 4.00 | 4.29 |
